Test results: ChEMBL document CHEMBL1127308, “Inhibition of human neutrophil elastase with peptidyl electrophilic ketones. 2. Orally active PG-Val-Pro-Val pentafluoroethyl ketones” (J Med Chem, 1994)
Activity calls are given as the source filed them. The calls are words filed in the database; no cut-off is given here.

Tests used:
[1] = Half life determined from epimerization data at 37 degree C in human blood plasma; format: ADME, organism-based
How it was run: (§1)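 The L-L-L or L-L-D diastereomer was held at 37 °C in human blood serum (three individual donors) or human plasma, with a sealed D2O capillary inserted into the NMR tube for lock. Epimerization was followed by 19F NMR spectra, and the half-life was taken from these spectra.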

[2] = Half life determined from epimerization data at 37 degree C in human blood serum 2; format: ADME, organism-based, Plasma; how it was run: as §1
[3] = Half life determined from epimerization data at 37 degree C in human blood serum 3; format: ADME, organism-based, Plasma; how it was run: as §1
[4] = system: Cricetinae gen. sp.; assay: In vivo inhibitory activity against HNE-induced pulmonary hemorrhage was determined in hamsters after oral administration of 25 mg/kg; format: functional
How it was run: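 Hamsters were dosed orally 30 min (one case 15 min) before intratracheal instillation of 20 or 10 μg HNE. After 1 h, lungs were lavaged with saline, and BAL hemoglobin was read at 536–546 nm against a Hgb standard curve. Inhibition was calculated versus vehicle controls, 6–19 hamsters per group, as mean ± SEM, with ANOVA and Dunnett's test (p ≤ 0.05).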

[5] = target: Pepsin A (Sus scrofa) (UniProt P00791); assay: Tested for the ability to inhibit pepsin at 0.2 mM
Chain of Pepsin A (Sus scrofa) (P00791 60-385 limits assumed): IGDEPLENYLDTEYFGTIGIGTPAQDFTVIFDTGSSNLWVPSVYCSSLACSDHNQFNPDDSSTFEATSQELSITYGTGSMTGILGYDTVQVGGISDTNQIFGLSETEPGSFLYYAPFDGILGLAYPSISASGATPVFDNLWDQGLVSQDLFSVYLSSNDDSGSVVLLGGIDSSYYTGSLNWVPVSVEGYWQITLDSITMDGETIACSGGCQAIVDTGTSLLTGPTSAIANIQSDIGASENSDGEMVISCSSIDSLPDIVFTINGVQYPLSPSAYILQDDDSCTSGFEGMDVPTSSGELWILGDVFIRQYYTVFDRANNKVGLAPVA

[6] = system: Rattus norvegicus; assay: In vivo inhibitory activity against HNE-induced pulmonary hemorrhage was determined in rats after oral administration of 50 mg/kg; format: functional
How it was run: (§2)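 Rats were dosed orally 45 min before intratracheal instillation of 100 μg HNE. After 1 h, lungs were lavaged with saline, and BAL hemoglobin was measured spectrophotometrically (536–546 nm) against a Hgb standard curve. Percent inhibition was calculated versus vehicle-treated controls, 5–10 rats per group, as mean ± SEM, with one-way ANOVA and Dunnett's test (p ≤ 0.05).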

[7] = target: Prothrombin (Bos taurus) (UniProt P00735); assay: Tested for the ability to inhibit bovine thrombin at 0.5 mM
[8] = Inhibition of HNE-induced pulmonary hemorrhage when the compound was administered before 30 or 45 min at the dose of 50 mg/kg; orally active; format: functional, organism-based; set-up: dose 50 mg/kg
[9] = target: T1, Neutrophil elastase (Homo sapiens, UniProt P08246); assay: In vitro inhibitory activity against human neutrophil elastase […]; set-up: dose 50 mg/kg
T1 sequence (P08246 whole entry): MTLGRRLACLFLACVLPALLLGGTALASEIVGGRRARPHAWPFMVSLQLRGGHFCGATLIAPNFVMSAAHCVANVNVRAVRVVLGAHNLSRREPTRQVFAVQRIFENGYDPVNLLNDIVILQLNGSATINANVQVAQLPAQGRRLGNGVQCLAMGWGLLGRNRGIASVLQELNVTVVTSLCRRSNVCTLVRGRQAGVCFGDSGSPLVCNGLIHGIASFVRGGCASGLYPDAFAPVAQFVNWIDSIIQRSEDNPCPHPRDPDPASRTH

[10] = target: T2, Cathepsin G (Homo sapiens) (UniProt P08311); assay: Tested for the ability to inhibit human neutrophil cathepsin G at 0.5 mM
T2 sequence (whole entry): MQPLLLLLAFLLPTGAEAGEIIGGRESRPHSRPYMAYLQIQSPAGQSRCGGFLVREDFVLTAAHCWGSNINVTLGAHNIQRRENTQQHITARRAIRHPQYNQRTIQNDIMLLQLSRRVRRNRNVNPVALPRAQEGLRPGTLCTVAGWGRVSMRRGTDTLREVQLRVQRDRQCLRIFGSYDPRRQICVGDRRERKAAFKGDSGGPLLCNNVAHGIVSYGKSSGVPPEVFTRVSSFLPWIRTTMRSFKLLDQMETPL

[11] = target: Cathepsin B (Bos taurus) (UniProt P07688); assay: Tested for the ability to inhibit bovine liver cathepsin B at 0.5 mM
[12] = target: T3, Neprilysin (Rattus norvegicus) (UniProt P07861); assay: Tested for the ability to inhibit rat kidney enkephalinase at 0.5 mM
T3 sequence (whole entry): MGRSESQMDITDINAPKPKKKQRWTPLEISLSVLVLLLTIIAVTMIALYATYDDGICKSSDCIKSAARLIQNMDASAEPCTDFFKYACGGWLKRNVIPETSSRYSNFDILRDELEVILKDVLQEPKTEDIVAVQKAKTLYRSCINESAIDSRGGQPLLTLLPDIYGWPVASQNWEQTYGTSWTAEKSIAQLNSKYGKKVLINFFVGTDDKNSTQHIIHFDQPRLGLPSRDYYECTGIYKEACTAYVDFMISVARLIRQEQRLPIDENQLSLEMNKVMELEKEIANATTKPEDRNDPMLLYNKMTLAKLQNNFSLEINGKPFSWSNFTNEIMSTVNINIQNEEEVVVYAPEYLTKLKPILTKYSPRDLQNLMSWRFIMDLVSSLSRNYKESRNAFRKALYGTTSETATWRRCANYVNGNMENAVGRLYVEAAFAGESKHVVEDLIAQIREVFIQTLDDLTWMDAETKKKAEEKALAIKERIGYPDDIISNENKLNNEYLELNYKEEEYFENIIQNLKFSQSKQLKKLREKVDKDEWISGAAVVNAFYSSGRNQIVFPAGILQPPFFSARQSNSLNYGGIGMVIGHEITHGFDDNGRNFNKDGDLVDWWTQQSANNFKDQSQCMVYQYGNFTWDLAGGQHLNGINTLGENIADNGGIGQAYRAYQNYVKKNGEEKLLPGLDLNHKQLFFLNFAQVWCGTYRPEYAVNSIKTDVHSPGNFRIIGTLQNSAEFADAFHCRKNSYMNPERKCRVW

[13] = Half life determined from epimerization data at 25 degree C in buffered saline
[14] = Half life determined from epimerization data at 25 degree C in Tween 20 (81 mM); conditions: Tween 20 solution (81 mM)
[15] = Inhibition of HNE-induced pulmonary hemorrhage when the compound was administered before 30 or 45 min at the dose of 50 mg/kg; Not orally active; format: functional, organism-based; set-up: dose 50 mg/kg
[16] = target: T1, Neutrophil elastase; assay: In vitro inhibitory activity against human neutrophil elastase was determined at a dose of 45 mg/kg; format: organism-based; set-up: dose 45 mg/kg
[17] = Inhibition of HNE-induced pulmonary hemorrhage when the compound was administered before 30 or 45 min at the dose of 50 mg/kg; not orally active; format: functional, organism-based; set-up: dose 50 mg/kg
[18] = system: Rattus norvegicus; assay: In vivo inhibitory activity against HNE-induced pulmonary hemorrhage was determined in rats after oral administration of 45 mg/kg; format: functional; how it was run: as §2
[19] = target: T1, Neutrophil elastase; assay: In vitro inhibitory activity against human neutrophil elastase was determined at a dose of 25 mg/kg; format: organism-based; set-up: dose 25 mg/kg
[20] = system: Rattus norvegicus; assay: In vivo inhibitory activity against HNE-induced pulmonary hemorrhage was determined in rats after oral administration of 25 mg/kg; format: functional; how it was run: as §2
[21] = target: T1, Neutrophil elastase; assay: In vitro inhibitory activity against human neutrophil elastase
How it was run: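 HNE was partially purified from human purulent sputum and assayed with MeO-Suc-Ala-Ala-Pro-Val-p-nitroanilide; the assay contained 10% v/v DMSO. Ki was found either from a double-reciprocal plot (four substrate × three inhibitor concentrations) or, assuming competitive inhibition, from three inhibitor concentrations at 0.2 mM substrate (≈Km) using v0/vi = 1 + [I]/Ki,app and Ki = Ki,app/(1 + [S]/Km). Inhibitor was 5–100-fold over enzyme, with no hydration correction.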

[22] = target: T1, Neutrophil elastase; assay: In vitro inhibitory activity against human neutrophil elastase was determined at a dose of 100 mg/kg; format: organism-based; set-up: dose 100 mg/kg
[23] = system: Rattus norvegicus; assay: In vivo inhibitory activity against HNE-induced pulmonary hemorrhage was determined in rats after oral administration of 100 mg/kg; format: functional; how it was run: as §2

| SMILES | Ki [9] | inhibition in vivo at 25 mg/kg [4] | inhibition in vivo at 50 mg/kg [6] | Oral activity [8] | Oral activity [15] | further results |
| --- | --- | --- | --- | --- | --- | --- |
| CC(C)C(NC(=O)[C@@H]1CCCN1C(=O)[C@@H](NC(=O)CCc1cccnc1)C(C)C)C(=O)C(F)(F)C(F)(F)F (some centres undefined) | – | 67% | – | Active | – | – |
| CC(C)C(NC(=O)[C@@H]1CCCN1C(=O)[C@@H](NC(=O)c1ccc(C(=O)O)cc1)C(C)C)C(=O)C(F)(F)C(F)(F)F (some centres undefined) | – | -3% | – | – | inactive | – |
| CC(C)C(NC(=O)[C@@H]1CCCN1C(=O)[C@@H](NC(=O)c1ccc(C(=O)N2CCOCC2)nc1)C(C)C)C(=O)C(F)(F)C(F)(F)F (some centres undefined) | – | 61% | – | – | – | – |
| CC(C)[C@H](NC(=O)c1ccco1)C(=O)N1CCC[C@H]1C(=O)N[C@H](C(=O)C(F)(F)C(F)(F)F)C(C)C | – | – | – | – | – | Ki [16]: 190 nM; Oral activity [17]: inactive; inhibition in vivo at 45 mg/kg [18]: 44% |
| CC(C)C(NC(=O)[C@@H]1CCCN1C(=O)[C@@H](NC(=O)CC(=O)N1CCOCC1)C(C)C)C(=O)C(F)(F)C(F)(F)F (some centres undefined) | – | – | – | – | – | Ki [19]: 70 nM; inhibition in vivo at 25 mg/kg [20]: 41% |
| CC(C)[C@H](NC(=O)N(C)C)C(=O)N1CCC[C@H]1C(=O)N[C@H](C(=O)C(F)(F)C(F)(F)F)C(C)C | – | – | 70% | Active | – | Ki [21]: 261 nM |
| CC(C)C(NC(=O)[C@@H]1CCCN1C(=O)[C@@H](NC(=O)c1ccc(C(=O)NS(=O)(=O)c2ccc(Cl)cc2)cc1)C(C)C)C(=O)C(F)(F)C(F)(F)F (some centres undefined) | – | – | – | – | inactive | Ki [22]: 7 nM; inhibition in vivo at 100 mg/kg [23]: -30% |
| CC(C)C(NC(=O)[C@@H]1CCCN1C(=O)[C@@H](NC(=O)c1ccc(C(=O)N2CCN(C(=O)N3CCOCC3)CC2)cc1)C(C)C)C(=O)C(F)(F)C(F)(F)F (some centres undefined) | – | 31% | – | – | inactive | – |
| CC(C)C(NC(=O)[C@@H]1CCCN1C(=O)[C@@H](NC(=O)c1ccc(S(=O)(=O)N2CCOCC2)cc1)C(C)C)C(=O)C(F)(F)C(F)(F)F (some centres undefined) | – | 30% | – | – | inactive | – |
| CC(C)C(NC(=O)[C@@H]1CCCN1C(=O)[C@@H](NC(=O)C(C(=O)N1CCOCC1)C(C)C)C(C)C)C(=O)C(F)(F)C(F)(F)F (some centres undefined) | – | 70% | – | Active | – | – |

Second part, led by results:

| Ki [9] | SMILES | inhibition in vivo at 25 mg/kg [4] | inhibition in vivo at 50 mg/kg [6] | Oral activity [8] | Oral activity [15] | further results |
| --- | --- | --- | --- | --- | --- | --- |
| 25 nM | CC(C)C(NC(=O)[C@@H]1CCCN1C(=O)[C@@H](NC(=O)c1ccc(C(=O)N2CCOCC2)cc1)C(C)C)C(=O)C(F)(F)C(F)(F)F (some centres undefined) | 74% | 69% | Active | – | half-life [1]: 30 min; half-life [2]: 30 min; half-life [3]: 30 min; inhibition [5]: 40%; inhibition [7]: < 5%; inhibition [10]: 15%; inhibition [11]: < 5%; inhibition [12]: < 5%; half-life [13]: > 200 h; half-life [14]: 70 min |
| 43 nM | CC(C)C(NC(=O)[C@@H]1CCCN1C(=O)[C@@H](NC(=O)c1ccc(NC(=O)N2CCOCC2)cc1)C(C)C)C(=O)C(F)(F)C(F)(F)F (some centres undefined) | – | 26% | – | inactive | – |
| 170 nM | CC(C)C(NC(=O)[C@@H]1CCCN1C(=O)[C@@H](NC(=O)N1CCOCC1)C(C)C)C(=O)C(F)(F)C(F)(F)F (some centres undefined) | 69% | 69% | Active | – | – |
| 59 nM | CC(C)C(NC(=O)[C@@H]1CCCN1C(=O)[C@@H](NC(=O)C1CCOCC1)C(C)C)C(=O)C(F)(F)C(F)(F)F (some centres undefined) | – | 71% | Active | – | – |
| 60 nM | CC(C)[C@H](NC(=O)CN1CCOCC1)C(=O)N1CCC[C@H]1C(=O)N[C@H](C(=O)C(F)(F)C(F)(F)F)C(C)C | – | 77% | Active | – | – |
